Rows were chosen to be rich in hits. Some 12% of all compounds tested hit in one or more screens of this group.
b-catenin transl = modulators of beta-catenin nuclear translocation, primary screen, imaging, HeLa cells, immunofluorescence, high-content; nuclear translocation activity, % at 5 µM; 190,000 compounds, 0.3% hits;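 active = nuclear translocation activity above 50% at 5 µM, with a well cell count of 50 or more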;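 also: per-cell ratio of nuclear to cytoplasmic median beta-catenin stain intensity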
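Signal – beta-catenin immunofluorescence imaging with DAPI · Test system – human HeLa cell line · Dosing – 5 µM primary single dose, 0.1% DMSO, 0.02–20 µM confirmation series · Measure – % activation, nuclear-to-cytoplasmic median beta-catenin signal ratio per cell · Incubation – 24 h compound exposure at 37°C, 5% CO2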
MT stabilizer = microtubule stabilizers in HeLa cells, primary screen, imaging, high-content imaging. HeLa tubulin immunostaining HCS, 24 h; share of cells brighter than vehicle mean+2SD. % tubulin-high responders, % at 10 µM. 200,000 compounds, 0.83% hits. AID 2205, 2009;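 active = plate Z-score above 3 for both tubulin-high and condensed-nucleus cell shares, with cell loss under 80%, at 10 µM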;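 also: anti alpha tubulin signal scored within the nucleus-defined area of each cell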
Dynein transport = inhibitors of GR-EGFP nuclear translocation, primary screen, dynein cargo transport inhibitor project, imaging, high-content, 3617.4 mouse cells; test concentration mostly 20 µM; stimulated with dexamethasone, 1 µM; stronger effect = lower value; z-score, hits read low; 220,000 compounds, 0.47% hits;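 active = plate z-score of nuclear minus cytoplasmic receptor signal below a set negative limit, without overly bright fluorescence or cell loss, cut at about -3.5 in these data, passing the limit was not always enough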;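 also: z-score of nuclear minus cytoplasmic ring GR-EGFP intensity difference per well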
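Also added: dexamethasone, 1.0 µM final. Medium: tet-free, stripped-serum medium. Detection: fixed, Hoechst-stained cells imaged at 10x for EGFP. Read-out: nuclear-to-cytoplasmic GR-EGFP distribution per well. Times: induction 48 h, compound 1 h, agonist 30 min.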
Autophagy HCS = autophagy modulators in MEF cells, primary screen, imaging, high-content, MEF GFP-LC3; calls only at 10 µM (by protocol); MEF GFP-LC3 puncta imaging; test concentration mostly 10 µM; AID 463193, 2010; 190,000 compounds, 0.98% hits;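 active = percentage of spot-positive cells more than 3 SD above its plate mean, without a fluorescence outlier flag or 80% toxicity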
CHOP inh = inhibitors of CHOP promoter induction, primary screen, cell-based, unfolded protein response, luciferase reporter; CHO-K1 CHOP-promoter luciferase, tunicamycin-induced, 15-18 h; inhibition, % at 10 µM; 220,000 compounds, 3.8% hits;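 active = compounds that reduced the stress-induced luciferase reporter signal by more than about 70% of percent inhibition, limit read from the data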
L major viab = Leishmania major promastigote growth inhibition, primary screen | Leishmania major promastigotes, resazurin fluorescence viability | inhibition, % at 10 µM | 200,000 compounds, 9% hits | AID 1063, 2008; in the data active = inhibition above about 50%;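 also: promastigotes grown with compound for 44 hours at 28 °C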
Large screens that a line does not name were inactive.

CCn1c(CSCc2ccc(F)cc2)nnc1SCC(=O)N1CCN(c2ccccc2)CC1	L major viab 63.4
O=C(CSc1nc2ccccc2[nH]1)NCCc1ccc(Cl)cc1	L major viab 56.1
CN(C)CCC(=O)N1c2ccccc2Sc2ccc(Cl)cc21	none
CC1(C)C2CCC1(CS(=O)(=O)Nc1ccc(S(=O)(=O)N3CCCC3)cc1)C(=O)C2 (stereo unspecified)	L major viab 50.3
C=CCN(CC=C)CC(O)CN(c1cc([N+](=O)[O-])ccc1OC)S(=O)(=O)c1ccccc1 (stereo unspecified)	L major viab 64
COc1cc(OC)c(OC)cc1CN1CCN(Cc2cccn2C)CC1	none
Cc1nn(-c2ccc(F)cc2)c(C)c1CN1CCN(Cc2ccccc2)C(CCO)C1 (stereo unspecified)	none
O=C(CSc1nc2ccccc2[nH]1)N1CCN(S(=O)(=O)c2ccc(Cl)cc2)CC1	L major viab 64.5 (no result: b-catenin transl)
Cn1c(=O)c2c(nc(-n3ccnc3)n2Cc2ccc(Cl)cc2Cl)n(C)c1=O	L major viab 83.7
COc1ccc(-n2c(C)cc(C(=O)CN3C(=O)NC4(CCCc5sccc54)C3=O)c2C)cc1 (stereo unspecified)	none
COc1ccc2c(c1)c1nc3ccccc3nc1n2CC(=O)OC(C)C	Autophagy HCS active, CHOP inh 93.9 (no result: b-catenin transl)
Cn1cccc1-c1cc(C(=O)N/N=C/c2cccc(O)c2)[nH]n1	none
COc1ccccc1OCC(=O)NC1CCCCCC1	none
CC(C)n1c(C(=O)OCC(=O)NCc2ccc3c(c2)OCO3)cc2sccc21	MT stabilizer 41.6
Brc1cccc(-c2nnc3sc(CN4CCCCC4)cn23)c1	none
CCOC(=O)c1cnc(SCC(=O)Nc2ccc(N3CCOCC3)c(Cl)c2)nc1N	none (no result: b-catenin transl)
CC(C)CCNCC(O)CON=C1c2ccccc2-c2ccccc21 (stereo unspecified)	L major viab 88
COc1ccc(C(=O)NC(=S)Nc2cc3oc4ccccc4c3cc2OC)cc1	CHOP inh 78
COc1ccc(C(NC(=O)c2ccccc2F)NC(=O)c2ccccc2F)cc1	none
Cc1ccc(C(=O)O/N=C/c2c(N3CCOCC3)n(C)c3ccccc23)cc1	L major viab 98.4 (no result: b-catenin transl)
CCC(=O)Nc1nnc(-c2ccc(OC)cc2)o1	none
CCOC(=O)Cn1c(=O)oc2cc(S(=O)(=O)Nc3cc(OCC)ccc3OCC)ccc21	L major viab 71
Cc1ccc(-n2c(O)c(C=NCc3ccccn3)c3ccccc3c2=O)cc1C	L major viab 71
CCN(c1ccccc1)S(=O)(=O)c1ccc(Cl)c(NC(=O)CSc2nnc(C)s2)c1	none
Cc1ccc(OCCn2c(C)c(/C=N/n3cnnc3)c3ccccc32)cc1	CHOP inh 81
CC(C)Cn1c(CN(C)Cc2ccccc2)nc2c1c(=O)n(C)c(=O)n2C	none
COc1ccc(Cl)cc1NC(=O)c1cccnc1	none
O=C(CSc1nc2ccccc2s1)N1N=C(c2cccs2)CC1c1ccc(F)cc1 (stereo unspecified)	none
NS(=O)(=O)c1ccc(N2N=C(c3ccc(Br)cc3)CC2c2ccc(F)cc2)cc1 (stereo unspecified)	L major viab 95
COc1ccc(-c2nnc(-c3ccc(N(C)C)cc3)o2)cc1	none
CCOC(=O)Cc1ccc(NS(=O)(=O)c2ccc(SC)cc2)cc1	none
Cc1cc(C)nc(SCc2ccc(C(=O)NNC(=O)Nc3cccc(Cl)c3)cc2)n1	CHOP inh 96
Cc1cccc(C(=O)Nc2ccccc2SCC(=O)Nc2ccc(C)c(Cl)c2)c1	CHOP inh 73
CCCN(CCC)C(=O)Cn1c(=O)c2ccccc2n2c(=S)sc(-c3ccccc3C)c12	L major viab 98 (no result: b-catenin transl)
CCOC(=O)C1=C(C)NC(C)=C(C(=O)OCC)C1c1cc2ccc(C)cc2[nH]c1=O	MT stabilizer 45 (no result: b-catenin transl)
COc1ccc(NC(=O)Cn2nnc(-c3ccccc3N)n2)cc1OC	none
O=C(Nc1ncc(Cc2ccccc2Cl)s1)c1ccc(-c2cccc([N+](=O)[O-])c2)o1	L major viab 92
CCOC(=O)C(NC(=O)c1ccc(F)cc1)(Nc1sc2c(c1C(N)=O)CCC2)C(F)(F)F (stereo unspecified)	L major viab 74
N#Cc1ccc(-c2ccc(OCC(=O)NCC(=O)Nc3ccc(F)c(F)c3F)cc2)cc1	L major viab 58
COc1ccccc1NC(=O)c1nnn(CC(=O)Nc2cccc(SC)c2)c1N	CHOP inh 70
COc1ccc(-c2nc(Cn3c(SCc4ccc(C)cc4)nc4ccncc43)c(C)o2)cc1OC	none (no result: b-catenin transl)
CCOC(=O)c1c(NC(C)=O)sc2c(OCC(O)CN(CC)CC)c(Br)ccc12 (stereo unspecified)	L major viab 100
Cc1cccc(N2CCN(C(=O)c3ccc(CS(=O)(=O)c4ccccc4C)o3)CC2C)c1 (stereo unspecified)	b-catenin transl 109, MT stabilizer 19, L major viab 59 (no result: CHOP inh)
N#Cc1cccnc1Oc1ccccc1	none (no result: MT stabilizer, Autophagy HCS, L major viab)
Cn1cnc(S(=O)(=O)Nc2ccc(OC(F)F)cc2)c1	none (no result: MT stabilizer, Autophagy HCS, L major viab)
COC(=O)CSc1nnc(NC(=O)/C=C\c2ccc3c(c2)OCO3)s1	L major viab 100
CCOc1ccccc1C1N=C(c2ccc(OC)cc2)CC(c2ccccc2O)N1 (stereo unspecified)	L major viab 51
Cn1c(C(=O)N2CCN(Cc3ccc4c(c3)OCO4)CC2)cc2sccc21	L major viab 70.2
CCCCc1n(CC(=O)c2ccc(Cl)cc2)c2ccccc2[n+]1C	none
O=C(CN(Cc1ccc(Cl)c(Cl)c1)S(=O)(=O)c1ccccc1)N/N=C\c1ccc2c(c1)OCO2	L major viab 88
COC(=O)c1ccc(NC(=O)CN2C(=O)CNC2=O)cc1	L major viab 91
COc1ccc(Cn2nnnc2C(c2cccs2)N2CCSCC2)cc1 (stereo unspecified)	none
O=c1c(-c2ccc(Cl)cc2)coc2c(CN3CCOCC3)c(O)ccc12	L major viab 59.3
O=C(NCC1(c2ccccc2)CCCC1)c1ccc(Br)cc1	CHOP inh 74.4
O=C(CSCC(=O)Nc1ccccc1)N/N=C/c1c(O)ccc2ccccc12	L major viab 100
CCOc1ccc(NC(=O)c2nnn(CC(=O)Nc3ccccc3OC)c2N)cc1	none (no result: b-catenin transl)
CC12CCC(C/C1=N\N=C1\NC(=O)/C(=C\c3ccc(Cl)cc3)S1)C2(C)C (stereo unspecified)	CHOP inh 93
